Columns and labels:
[1] = Lipophilicity, log D at pH 7.4; format: physicochemical; conditions: buffer
[2] = Lipophilicity, log P of the compound; format: physicochemical; conditions: octanol/water
[3] = Dissociation constant, pKa of the compound; format: physicochemical
Method in brief: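 Potentiometric co-solvent titration in 0.15 mol/L KCl over pH 2.0–11.0 at 25 °C. Methanol co-solvent at varying proportions; 0.5 mol/L KOH and HCl as titrants. Aqueous pKa obtained by linear extrapolation to 0% co-solvent (Yasuda–Shedlovsky plot).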

[4] = Inhibition of H+/K+ ATPase in hog gastric mucosa by competitive binding assay; format: tissue-based, Sus scrofa
Method in brief: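 Competitive binding assay using H+/K+-ATPase prepared from hog gastric mucosa; activity reported as −log IC50.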

SMILES | logD [1] | logP [2] | pKa [3] | Log IC50 [4]
COCCNC(=O)c1cc(N[C@H]2c3ccccc3C[C@@H]2O)c2nc(C)c(C)n2c1 | 3.41 | 3.43 | 6.01 | -4.7
COc1cccc2c1[C@H](Oc1cc(C(=O)N(C)C)cn3c(C)c(C)nc13)[C@@H](O)C2 | 2.27 | 2.3 | 6.27 | -5.7
CCc1cccc(C)c1CNc1cc(C(N)=O)cn2c(C)c(C)nc12 | 4.93 | 4.95 | 6.1 | -6.2
Cc1cccc2c1[C@H](Oc1cc(C(=O)N(C)C)cn3c(C)c(C)nc13)[C@@H](O)C2 | 2.56 | 2.59 | 6.22 | -6.9
Cc1nc2c(O[C@H]3c4ccccc4C[C@@H]3O)cc(C(=O)N(C)C)cn2c1C | 2.16 | 2.2 | 6.21 | -5.7

Continued, values first:

logD [1] | logP [2] | pKa [3] | Log IC50 [4] | SMILES
2.82 | 2.85 | 6.24 | -6.3 | Cc1nc2c(N[C@H]3c4ccccc4C[C@@H]3O)cc(C(=O)N(C)C)cn2c1C
3.09 | 3.11 | 5.97 | -4.8 | Cc1nc2c(N[C@H]3c4ccccc4C[C@@H]3O)cc(C(N)=O)cn2c1C
3.39 | 3.4 | 5.97 | -5.4 | CNC(=O)c1cc(N[C@H]2c3ccccc3C[C@@H]2O)c2nc(C)c(C)n2c1
